Assay outcomes deposited in PubChem by several laboratories.
Only some compounds are listed: those with a hit (about 1.6% of all), similar ones and a draw of the others.
SUMO1 PPI mod: modulators of SUMO1 protein-protein interactions, primary screen, biochemical, uHTS; Small ubiquitin-related modifier 1 (Homo sapiens), P63165; 360,000 compounds, 0.33% hits; inhibition, % at 20 µM; SUMO1 binding to a labelled peptide, TR-FRET, 1 h; in the data active = inhibition above about 37%
Target sequence (P63165 whole entry, looked up): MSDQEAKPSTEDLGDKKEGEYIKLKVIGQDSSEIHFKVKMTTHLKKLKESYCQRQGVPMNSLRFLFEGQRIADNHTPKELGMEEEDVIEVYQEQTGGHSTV
CFTR F508del cor: F508del CFTR correction, initial screen, CFBE line, single point; CFBE cells, YFP halide quenching; stimulated with forskolin plus potentiator P3; % fluorescence drop versus neutral controls; activity (quench increase), % at 7.58 µM; 350,000 compounds, 0.36% hits;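 active = mean added fluorescence quench of at least 8% versus neutral control, with both replicates also reaching 8%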;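 note: cells transiently co-express mutant CFTR-F508del with the halide-sensitive YFP; corrector assay measuring rescue of mutant channel to the surface after 24 h compound exposure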
LMPTP inh: LMPTP phosphatase inhibitors, primary screen, biochemical, fluorescence intensity, uHTS. recombinant LMPTP-A, OMFP fluorogenic substrate. AID 651560, 2012. inhibition, % at 20 µM. Low molecular weight phosphotyrosine protein phosphatase (Homo sapiens), P24666. 360,000 compounds, 0.22% hits;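 active = compounds that cut the enzyme signal by at least half of the control window in the single-dose screen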
Target sequence (P24666 whole entry, looked up): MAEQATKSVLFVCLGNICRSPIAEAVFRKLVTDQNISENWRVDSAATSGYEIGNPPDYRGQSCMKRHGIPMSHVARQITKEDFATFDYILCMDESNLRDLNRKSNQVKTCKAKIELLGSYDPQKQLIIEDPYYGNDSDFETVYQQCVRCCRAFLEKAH
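Test system: LMPTP-A phosphatase enzyme. Amount: LMPTP-A at 0.625 nM final in the reaction. Reagent: OMFP substrate, 400 µM final. Times: 50 min at room temperature. Signal: endpoint fluorescence intensity from OMFP dephosphorylation. Read-out basis: % inhibition. Benchmarks: no-enzyme and uninhibited controls.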
Scp-1 inhibitor: Scp-1 phosphatase inhibitors, primary screen, biochemical, colorimetric, uHTS; Carboxy-terminal domain RNA polymerase II polypeptide A small phosphatase 1 (Homo …; Recombinant Scp1, phosphopeptide, malachite green phosphate absorbance; AID 493091, 2011; inhibition, % at 20 µM; 340,000 compounds, 0.88% hits;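 active = inhibition above about 50% at 20 µM, limit read from the data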
Target sequence (Q9GZU7 76-261 limits assumed): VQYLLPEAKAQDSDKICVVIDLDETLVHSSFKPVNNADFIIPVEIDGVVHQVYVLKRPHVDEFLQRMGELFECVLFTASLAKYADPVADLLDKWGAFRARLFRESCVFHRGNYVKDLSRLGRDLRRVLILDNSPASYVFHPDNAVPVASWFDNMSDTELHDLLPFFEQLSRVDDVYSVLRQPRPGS
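System: SCP-1 catalytic domain; Reagent: Phospho 17-mer peptide substrate; Doses: one concentration, 20 µM, with 1.0% DMSO; Incubation: 45 min room-temperature reaction, 5 min colour, 30 min stabiliser; Signal: Phosphate-binding colour reagent, absorbance read at 630 nm.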
DNMT1 block: human DNMT1 methyltransferase inhibitors, primary screen, biochemical, molecular beacon, fluorescence, HinP1I cleavage, uHTS; DNA (cytosine-5)-methyltransferase 1 (Homo sapiens), P26358; inhibition (reported as % activation of signal), % at 10 µM; 360,000 compounds, 0.83% hits; AID 588458, 2011; in the data active = inhibition above about 50%
STEP inh: STEP phosphatase inhibitors, primary screen, biochemical, fluorescence intensity, uHTS; 360,000 compounds, 0.25% hits; inhibition, % at 20 µM; Tyrosine-protein phosphatase non-receptor type 5 (Homo sapiens), P54829; recombinant STEP, OMFP fluorogenic substrate;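 active = inhibition at 20 µM, scaled per plate between control wells, above about 37%, limit read from the data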
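Assay system: isolated STEP enzyme / Timing: 20 min at room temperature, dark / Doses: 20 µM, 1% DMSO / Technique: fluorescence intensity, excitation 480 nm, emission 540 nm / Reagent: fluorogenic phosphatase substrate OMFP at 25 µM final / Measure: percent inhibition scaled to no-enzyme and uninhibited-enzyme controls, plate-pattern corrected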
Large screens that a line does not name were inactive.

CCCNC(=O)N1C[C@H](C)[C@H](OC)CN(C)C(=O)c2cc(NC(=O)CCC)ccc2OC[C@@H]1C	none (no result: SUMO1 PPI mod, LMPTP inh, Scp-1 inhibitor, DNMT1 block, STEP inh)
N#Cc1ccc(-c2cccs2)nc1SCc1cccnc1	CFTR F508del cor 9.0
Cc1ccc(S(=O)(=O)Nc2ccc3c(c2)C(=O)N([C@H](C)CO)C[C@H](C)[C@@H](CN(C)Cc2ccc4c(c2)OCO4)OCCCC[C@H](C)O3)cc1	none (no result: SUMO1 PPI mod, LMPTP inh, Scp-1 inhibitor, DNMT1 block, STEP inh)
C[C@@H]1CN([C@H](C)CO)C(=O)CCCn2cc(nn2)CO[C@@H]1CN(C)Cc1ccc(C(=O)O)cc1	none (no result: SUMO1 PPI mod, LMPTP inh, Scp-1 inhibitor, DNMT1 block, STEP inh)
CCN(CC)CCNc1nc(-c2ccccc2)c2c(c1C#N)CC(C)(C)OC2	none (no result: CFTR F508del cor)
CC(=O)N(C)C[C@@H]1Oc2cc(C#Cc3ccc(F)cc3)ccc2S(=O)(=O)N([C@H](C)CO)C[C@@H]1C	CFTR F508del cor 8.0 (no result: SUMO1 PPI mod, LMPTP inh, Scp-1 inhibitor, DNMT1 block, STEP inh)
COc1ccc(OC)c(Nc2nc(-c3sc(NC(=O)C(C)(C)C)nc3C)cs2)c1	CFTR F508del cor 8.0
O=C1C(=Cc2cn(-c3ccccc3)nc2-c2ccc(OCc3ccccc3F)cc2)SC(=S)N1CCS(=O)(=O)O	SUMO1 PPI mod 88.1, LMPTP inh 88.7 (no result: Scp-1 inhibitor)
Cc1noc(C)c1NC(=O)N(C)C[C@H]1Oc2c(NS(=O)(=O)c3ccccc3)cccc2C(=O)N([C@H](C)CO)C[C@@H]1C	none (no result: SUMO1 PPI mod, LMPTP inh, Scp-1 inhibitor, DNMT1 block, STEP inh)
COc1ccccc1Cc1c(-c2ccco2)nc2c(C)cc(Br)cn12	DNMT1 block 62.1 (no result: CFTR F508del cor, Scp-1 inhibitor)
COc1cccc2c1C(=O)c1c(O)c3c(c(O)c1C2=O)C[C@@](O)(C(=O)CO)C[C@@H]3OC1CC(N)C(O)C(C)O1 (stereo partly drawn)	SUMO1 PPI mod 91.5, CFTR F508del cor 13.8
C[C@@H]1CN([C@H](C)CO)S(=O)(=O)c2ccc(C#Cc3cccc(F)c3)cc2O[C@@H]1CN(C)C(=O)NC1CCCCC1	CFTR F508del cor 10.4 (no result: SUMO1 PPI mod, LMPTP inh, Scp-1 inhibitor, DNMT1 block, STEP inh)
CN(C)c1ccc(/C=N/NC(=O)C2COc3ccccc3O2)o1 (stereo not drawn)	none (no result: CFTR F508del cor)
CCCCC(=O)Nc1ccc(N2CCN(C(=O)CC)CC2)cc1	none (no result: CFTR F508del cor)
C[C@H]1CN([C@@H](C)CO)S(=O)(=O)c2ccc(C#Cc3ccccc3F)cc2O[C@H]1CN(C)C(=O)c1ccc2c(c1)OCO2	CFTR F508del cor 9.6 (no result: SUMO1 PPI mod, LMPTP inh, Scp-1 inhibitor, DNMT1 block, STEP inh)
Cc1noc(C)c1NC(=O)N(C)C[C@@H]1Oc2c(NC(=O)c3ccncc3)cccc2C(=O)N([C@H](C)CO)C[C@H]1C	none (no result: SUMO1 PPI mod, LMPTP inh, Scp-1 inhibitor, DNMT1 block, STEP inh)
CN(C)CCCN(C(=O)c1ccco1)c1nc(-c2ccc(Cl)cc2)cs1	CFTR F508del cor 8.1
O=C(NCCc1ccccc1)[C@@H]1[C@@H](CO)[C@@H]2Cn3c(cccc3=O)[C@@H]2N1Cc1cccnc1	none (no result: SUMO1 PPI mod, LMPTP inh, Scp-1 inhibitor, DNMT1 block, STEP inh)
O=C(NCc1ccccc1)[C@@H]1C[C@H]1[C@@H](NP(=O)(c1ccccc1)c1ccccc1)c1ccccc1	none
COC(=O)c1cc(O)cc(OC)c1Oc1cc(C)cc(O)c1C(=O)O	SUMO1 PPI mod 44.0, Scp-1 inhibitor 58.2
CCCCN(C(=O)c1cc2c(s1)CCC2)c1c(N)n(CC(C)C)c(=O)[nH]c1=O	none
O=Cc1ccnc(-c2ccc(OC(=O)c3ccco3)cc2)n1	SUMO1 PPI mod 55.7
O=Nc1c(-c2c(O)[nH]c3cc(Br)ccc23)[nH]c2ccccc12	SUMO1 PPI mod 43.8
Cn1c(C(=O)c2ccccc2[N+](=O)[O-])nc2ccccc21	CFTR F508del cor 8.6
CC(=O)[C@@]1(O)Cc2c(O)c3c(c(O)c2[C@H](O[C@H]2C[C@H](N)[C@H](O)[C@H](C)O2)C1)C(=O)c1ccccc1C3=O	CFTR F508del cor 22.4 (no result: Scp-1 inhibitor)
CC1CCCC/C1=N\NC(=S)NCCc1ccccc1 (stereo not drawn)	none
COc1ccc(C(=O)NCCc2c[nH]c3ccc(OC)cc23)cc1	none (no result: CFTR F508del cor)
